Compound activity from PubChem BioAssay.
Rows were chosen to be rich in hits. Some 1.3% of all compounds tested hit in one or more screens of this group.
Yeast life ext: yeast lifespan extension | inhibition of the nicotinamide effect, % at 10 µM | AID 775 | S. cerevisiae growth with nicotinamide, OD615; deaD strain in restrictive glucose medium | actives 0.68% (n = 130,000);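 active = inhibition above a set limit, placed 3 SD over the median of all compounds, cut at about 26% in these data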
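Test system – modified budding yeast, DeaD strain · Compound – single dose 10 µM compound, 0.25% DMSO · Times – culture preincubation 4 h, compound exposure 48 h, both 30 °C · Detection – optical density (absorbance) at 615 nm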
Yeast growth inh: reduces growth of yeast BB579 in restrictive medium | S. cerevisiae BB579 growth, OD615, 48 h | inhibition, % at 10 µM | actives 0.51% (n = 140,000);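 active = inhibition above a set limit, 3 SD over the mean compound inhibition, cut at about 44% in these data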
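Assay system – yeast BB579 (DeaD) · Dosing – single compound dose of 10 µM, 0.25% DMSO final · Detection – OD615 turbidity measurement · Buffer or medium – CSMM-D restrictive synthetic medium containing dextrose (glucose) · Benchmarks – positive control amphotericin B 10 µg/mL · Incubation – 48 h exposure, 30 °C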
Efa HMGR inh: inhibitors of class II HMG-CoA reductase from Enterococcus faecalis | purified E. faecalis HMGR, NADPH absorbance 340 nm kinetic | AID 1066 | inhibition, % at 10 µM | actives 0.41% (n = 190,000);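 active = inhibition above a set limit, the median over all tested compounds plus 3 SD, cut at about 9.5% in these data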;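 also: enzyme runs in reverse so mevalonate oxidation gives rising NADPH absorbance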
sdo1 growth: sdo1-depleted yeast growth rescue | actives 0.21% (n = 140,000) | S. cerevisiae sdo1-depleted JHY4D growth rescue, OD600 30 h; active compounds read high; pdr5 snq2 efflux-pump mutant strain | z-score at 10 µM;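 active = z-score above 3 at both the 24 hr and the 30 hr optical density reads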
Numbers stand for hits.

N/C(=N/O)c1ccccc1N1CCC(Cc2ccccc2)CC1 was read as Efa HMGR inh inactive.
`O=C1CC(N(CCc2ccccc2)C(=S)Nc2cc(Cl)ccc2Cl)C(=O)N1c1c(Cl)cccc1Cl` (centres undefined) gave Yeast life ext inactive, Yeast growth inh inactive, Efa HMGR inh inactive and sdo1 growth inactive.
Screening CCCc1ccc(Oc2c(-c3ccc(O)c(C)c3O)n[nH]c2C)cc1 returned Yeast life ext inactive, Yeast growth inh 99, Efa HMGR inh inactive and sdo1 growth inactive.
For c1cnn(Cc2cnc(N3CCOCC3)s2)c1 the results were Efa HMGR inh inactive.
CCOC(=O)N1CCN(c2cc(NCCO)c([N+](=O)[O-])c3nonc23)CC1 was read as Efa HMGR inh 13.
`CC(C)(C)[C@H]1C=C(C(=O)N2CCN(Cc3ccc4c(c3)OCO4)CC2)O[C@@H](OCc2ccc(CO)cc2)C1` gave Efa HMGR inh 19.
Screening COc1ccc(C2=NNC(c3cccs3)=Nc3ccc(OC)cc32)cc1 returned Yeast growth inh inactive, Efa HMGR inh inactive and sdo1 growth inactive.
Screening Cc1ccccc1C(=O)N1CCC(C(=O)N2CCN(S(=O)(=O)c3ccccc3F)CC2)CC1 returned Efa HMGR inh inactive.
`Cc1cc(C)nc(-n2cc(C(=O)c3cc(F)ccc3O)cn2)n1` gave Yeast life ext 30, Yeast growth inh inactive, Efa HMGR inh inactive and sdo1 growth inactive.
`CC1=NOC(=O)/C1=C\c1ccc(-c2ccc(Br)cc2)o1` gave Efa HMGR inh inactive.
`Cc1cccc(C)c1N=Cc1c(O)n(-c2nccs2)c(=O)c2ccccc12` gave Yeast life ext 33, Yeast growth inh inactive, Efa HMGR inh inactive and sdo1 growth inactive.
NC(=O)C1Cc2ccccc2CN1S(=O)(=O)c1cccs1 (centres undefined) was read as Efa HMGR inh 9.7.
For CC(=O)CC(=O)Nc1ncccn1 the results were Efa HMGR inh inactive.
For Cc1cc(N2CCOCC2)ccc1/C=C\[N+](=O)[O-] the results were Yeast life ext 34, Yeast growth inh inactive, Efa HMGR inh inactive and sdo1 growth inactive.
Cc1ccsc1C(=O)C1CCCN(Cc2cc(F)ccc2-n2cccn2)C1 (centres undefined) was read as Efa HMGR inh 18.
Cc1ccccc1C(=O)O/N=C/c1c(N2CCOCC2)n(C)c2ccccc12 was read as Yeast life ext inactive, Yeast growth inh 79, Efa HMGR inh inactive and sdo1 growth inactive.
Cc1cccnc1NC(=O)Cn1nc([N+](=O)[O-])cc1C was read as Efa HMGR inh 14.
N#Cc1ccc(OCC(=O)NCCc2ccccn2)cc1 was read as Yeast life ext 46, Yeast growth inh inactive, Efa HMGR inh inactive and sdo1 growth inactive.
Cn1c(C(C#N)C(=O)Cc2cccc3ccccc23)nc2ccccc21 (centres undefined) was read as Yeast life ext inactive, Yeast growth inh inactive, Efa HMGR inh inactive and sdo1 growth inactive.
`CCCCn1c(-c2ccccc2)nc2c(=O)n(C)c(=O)[nH]c21` gave Yeast life ext inactive, Yeast growth inh inactive, Efa HMGR inh inactive and sdo1 growth inactive.
`CCOc1ncccc1C(=O)OC(C)C(=O)NC(=O)NC1CCCCC1` (centres undefined) gave Efa HMGR inh inactive.
Screening CCCCC(=O)NNC(=S)NC(=O)CCC returned Yeast growth inh 78, Efa HMGR inh inactive and sdo1 growth inactive.
Cn1c2ccccc2c2cc(C(=O)O)ccc21 was read as Yeast life ext inactive, Yeast growth inh 77, Efa HMGR inh inactive and sdo1 growth inactive.
`CCNC(=O)CC1C(=O)N(c2ccc(F)cc2)C(=O)N1CCc1ccc(OC)cc1` (centres undefined) gave Yeast life ext inactive, Yeast growth inh inactive, Efa HMGR inh inactive and sdo1 growth inactive.
`O=C(NC(=S)N(CC1CCC1)CC1CCCO1)c1cccc([N+](=O)[O-])c1` (centres undefined) gave Efa HMGR inh 14.
For CCc1cc2c(cc(C(=O)O)n2C)s1 the results were Yeast life ext inactive, Yeast growth inh 58, Efa HMGR inh inactive and sdo1 growth inactive.
`Cc1nn(-c2ccccc2)c2sc(C(=O)O)cc12` gave Yeast life ext inactive, Yeast growth inh 50, Efa HMGR inh inactive and sdo1 growth inactive.
Screening CCOc1ccc(C2=NNC(c3cccs3)=Nc3ccc(OCC)cc32)cc1 returned Yeast life ext 47, Yeast growth inh inactive, Efa HMGR inh inactive and sdo1 growth inactive.
For COC(=O)C(CC(C)C)NC(=O)c1cccs1 (centres undefined) the results were Efa HMGR inh inactive.
Screening O=C(NCC(=O)N1CC(O)CC1C(=O)N1CCCC1C(=O)OCc1ccccc1)OCc1ccccc1 (centres undefined) returned Efa HMGR inh inactive.
Screening Cc1ccc(C)c(/C=C/C(=O)c2ccccc(=O)c2O)c1 returned Yeast life ext inactive, Yeast growth inh 99, Efa HMGR inh inactive and sdo1 growth inactive.
CCCCCCc1ccc(-c2ncc(N)cn2)cc1 was read as Yeast life ext inactive, Yeast growth inh 97, Efa HMGR inh inactive and sdo1 growth inactive.
Screening Cn1c(=O)[nH]c(=O)c2c1nc(N1CCCCC1)n2CC(O)CN1CCCCC1 (centres undefined) returned Yeast life ext 45, Yeast growth inh inactive, Efa HMGR inh inactive and sdo1 growth inactive.
Screening CCn1cc(C(=O)OCC(=O)c2cc(C)n(-c3ccc(OC(F)F)cc3)c2C)c(=O)c2ccc(C)nc21 returned Yeast life ext inactive, Yeast growth inh inactive, Efa HMGR inh inactive and sdo1 growth inactive.
For O=C(Nc1ccccc1)c1ccncc1 the results were Yeast life ext inactive, Yeast growth inh inactive, Efa HMGR inh inactive and sdo1 growth inactive.
For CCOc1ccc(NCc2ccccc2OCc2cccc(F)c2)cc1 the results were Yeast life ext inactive, Yeast growth inh inactive, Efa HMGR inh inactive and sdo1 growth inactive.
O=C(NNc1nc(=O)c2cccnc2s1)c1ccccc1O was read as Efa HMGR inh inactive.
`CCOC(=O)C1C(=O)C(C(C)=O)C(=O)CC1CC(C)SCC` (centres undefined) gave Yeast life ext 93, Yeast growth inh inactive, Efa HMGR inh inactive and sdo1 growth inactive.
Screening Cc1ccc(C)c(S(=O)(=O)N2CCN(CC(=O)NC(=O)NCc3ccco3)CC2)c1 returned Efa HMGR inh inactive.
Screening Cn1c(C(C#N)C(=O)c2ccco2)nc2ccccc21 (centres undefined) returned Yeast life ext inactive, Yeast growth inh 64, Efa HMGR inh inactive and sdo1 growth inactive.
Screening CCOC(=O)C(=O)N1CCN(c2cc3c(cc2[N+](=O)[O-])n(C)c(=O)n3C)CC1 returned Efa HMGR inh inactive.
Cc1cccc(C)c1NC(=O)C/C(N)=N/O was read as Yeast life ext inactive, Yeast growth inh inactive and sdo1 growth inactive.
For Cc1cc([N+](=O)[O-])nn1CC(=O)Nc1ccc(Cl)cn1 the results were Efa HMGR inh inactive.
For Cc1onc(-c2c(F)cccc2Cl)c1C(=O)Nc1nnc(C2CC2)s1 the results were Yeast life ext inactive, Yeast growth inh inactive, Efa HMGR inh inactive and sdo1 growth inactive.
For CCN(CC)c1ccc(-c2n[nH]c(=S)n2-c2ccccc2C)cc1 the results were Efa HMGR inh 14.
For Cc1ccc(C)c(NC(=O)c2ccccc2O)c1 the results were Yeast life ext inactive, Yeast growth inh inactive, Efa HMGR inh inactive and sdo1 growth inactive.
